Test results published in ChEMBL document CHEMBL5346861, “Designing quinoline-isoniazid hybrids as potent anti-tubercular agents inhibiting mycolic acid biosynthesis” (Eur J Med Chem, 2022).
Converted amounts (≈) assume the structure as drawn. The source made the active and inactive calls. The rule behind the calls is not given here.

What was measured:
[1] = tested on: Mycobacterium tuberculosis; test: Induction of resistance development in Mycobacterium tuberculosis mc2 6230 harbouring pMV261 plasmid overexpressing inhA assessed as fold increase in MIC measured after 7 days by 7H9 broth based dilution method; format: functional; conditions: time 7 day
[2] = tested on: Mycobacterium tuberculosis; test: Induction of resistance development in Mycobacterium tuberculosis mc2 6230 harbouring pMV261 plasmid overexpressing inhA assessed as fold increase in MIC measured after 7 days by 7H10 agar based dilution method; format: functional; conditions: time 7 day
[3] = tested on: Mycobacterium tuberculosis; test: Antimycobacterial activity against Mycobacterium tuberculosis mc2 6230 harbouring pMV261 plasmid overexpressing inhA assessed as inhibition of bacterial growth measured after 7 days by 7H10 agar based dilution method; format: functional; conditions: mc2 6230, 168 h, time 7 day
[4] = tested on: Mycobacterium tuberculosis; test: Antimycobacterial activity against Mycobacterium tuberculosis mc2 6230 harbouring pMV261 plasmid overexpressing inhA assessed as inhibition of bacterial growth measured after 7 days by 7H9 broth based dilution method; format: functional; conditions: mc2 6230, 168 h, time 7 day
[5] = tested on: Mycobacterium tuberculosis; test: Induction of resistance development in Mycobacterium tuberculosis harbouring katG W161R mutant assessed as resistance frequency at 5 times of MIC by visual analysis; format: functional
[6] = tested on: Mycobacterium tuberculosis; test: Induction of resistance development in Mycobacterium tuberculosis harbouring katG amino acid change at stop codon mutant assessed as resistance frequency at 5 times of MIC by visual analysis; format: functional
[7] = tested on: Mycobacterium tuberculosis; test: Induction of resistance development in Mycobacterium tuberculosis harbouring katG G495D mutant assessed as resistance frequency at 20 times of MIC by visual analysis; format: functional
[8] = tested on: Mycobacterium tuberculosis; test: Inhibition of mycolic acid biosynthesis in Mycobacterium tuberculosis mc2 6230 harbouring pMV261 plasmid overexpressing inhA assessed as decrease in alpha-mycolic acid at 1.25 ug/ml incubated for 15 mins followed by 14C-labeled acetate addition measured after 7 hrs by TLC analysis; format: functional, organism-based; conditions: dose 1.25 µg/ml, time 435.0 min
Summary of the method: (§1)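 mc²6230 carrying pMV261-inhA, treated for 15 hrs at 37 °C with agitation in 7H9/OADC/tyloxapol/pantothenate. Then labelled with 1 μCi/mL [¹⁴C]acetate for 7 hrs. Mycolic acid methyl esters extracted, 50,000 cpm resolved by TLC (hexane/ethyl acetate 19/1, 2 runs) and exposed overnight.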

[9] = tested on: Mycobacterium tuberculosis; test: Induction of resistance development in Mycobacterium tuberculosis harbouring katG F594C mutant assessed as resistance frequency at 5 times of MIC by visual analysis; format: functional
[10] = tested on: Mycobacterium tuberculosis; test: Inhibition of mycolic acid biosynthesis in Mycobacterium tuberculosis mc2 6230 harbouring pMV261 plasmid overexpressing inhA assessed as decrease in keto-mycolic acid at 1.25 ug/ml incubated for 15 mins followed by 14C-labeled acetate addition measured after 7 hrs by TLC analysis; format: functional, organism-based; conditions: dose 1.25 µg/ml, time 435.0 min; summary of the method: as §1
[11] = tested on: Mycobacterium tuberculosis; test: Inhibition of mycolic acid biosynthesis in Mycobacterium tuberculosis mc2 6230 harbouring pMV261 plasmid overexpressing inhA assessed as decrease in methoxy-mycolic acid at 1.25 ug/ml incubated for 15 mins followed by 14C-labeled acetate addition measured after 7 hrs by TLC analysis; format: functional, organism-based; conditions: dose 1.25 µg/ml, time 435.0 min; summary of the method: as §1
[12] = tested on: Mycobacterium tuberculosis; test: Induction of resistance development in Mycobacterium tuberculosis harbouring katG 186 del mutant assessed as resistance frequency at 20 times of MIC by visual analysis; format: functional

SMILES	fold change (FC) [1]	fold change (FC) [2]	MIC [3] [µg/mL]	MIC [4] [µg/mL]	Activity [5]	Activity [6]	Activity [7]	inhibition [8]	Activity [9]	inhibition [10]	inhibition [11]	Activity [12]
COc1cc(/C=N/NC(=O)c2ccncc2)ccc1OCc1cn(CCCNc2ccnc3cc(Cl)ccc23)nn1	25	25	6.25 (≈ 10.9 µM)	25 (≈ 43.8 µM)	1.16 10^-6No_unit							
COc1cc(/C=N/NC(=O)c2ccncc2)ccc1OCc1cn(-c2ccnc3cc(Cl)ccc23)nn1	25	25	12.5 (≈ 24.3 µM)	50 (≈ 97.3 µM)								
O=C(N/N=C/c1ccc(OCc2cn(-c3ccnc4cc(Cl)ccc34)nn2)cc1)c1ccncc1	25	25	6.25 (≈ 12.9 µM)	> 200								
O=C(N/N=C/c1ccc(OCc2cn(CCNc3ccnc4cc(Cl)ccc34)nn2)cc1)c1ccncc1	25	25	6.25 (≈ 11.9 µM)	12.5 (≈ 23.7 µM)								
NNC(=O)c1ccncc1 [ISONIAZID]	20	20	1 (≈ 7.29 µM)	1 (≈ 7.29 µM)								
COc1cc(/C=N/NC(=O)c2ccncc2)ccc1OCc1cn(CCNc2ccnc3cc(Cl)ccc23)nn1	25	25	12.5 (≈ 22.4 µM)	25 (≈ 44.9 µM)								
O=C(N/N=C/c1ccc(OCc2cn(CCCNc3ccnc4cc(Cl)ccc34)nn2)cc1)c1ccncc1	25	25	6.25 (≈ 11.6 µM)	12.5 (≈ 23.1 µM)		1.52 10^-6No_unit	5 10^-7No_unit					
O=C(N/N=C/c1ccccc1-n1cc(CN2CCN(c3ccnc4cc(Cl)ccc34)CC2)nn1)c1ccncc1	25	25	6.25 (≈ 11.3 µM)	6.25 (≈ 11.3 µM)				inactive	1.8 10^-6No_unit	inactive	inactive	7.1 10^-7No_unit
